Results: ChEMBL document CHEMBL1153999, “5,6-Diarylanthranilo-1,3-dinitriles as a new class of antihyperglycemic agents” (Bioorg Med Chem Lett, 2009)
Values after ≈ are worked out from the molar mass of the structure shown. Active and inactive are the calls of the source. No cut-off for these calls is given here.

Assays:
[1] = molecular target: T1, Glucose-6-phosphatase catalytic subunit 1 (Homo sapiens) (UniProt P35575); test: Inhibition of glucose-6-phosphatase at 100 uM
T1 sequence (whole entry): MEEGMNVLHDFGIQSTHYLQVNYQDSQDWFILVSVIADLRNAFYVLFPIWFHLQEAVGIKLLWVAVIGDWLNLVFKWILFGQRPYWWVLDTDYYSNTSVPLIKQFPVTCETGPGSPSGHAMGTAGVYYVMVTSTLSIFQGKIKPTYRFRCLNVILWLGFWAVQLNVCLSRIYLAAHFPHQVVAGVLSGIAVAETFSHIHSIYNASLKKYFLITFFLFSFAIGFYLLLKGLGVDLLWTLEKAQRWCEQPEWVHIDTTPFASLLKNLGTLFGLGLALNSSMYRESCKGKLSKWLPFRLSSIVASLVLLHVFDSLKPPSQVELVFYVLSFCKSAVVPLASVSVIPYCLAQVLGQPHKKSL
Summary of the method: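 Compound was preincubated 10 min with glucose-6-phosphatase in 1.0 mL of 0.3 M citrate (pH 6.0), 28 mM EDTA, 14 mM NaF and 200 mM glucose-6-phosphate. The mixture was incubated 30 min at 37 °C and stopped with 10% TCA. Released Pi in the supernatant was measured by Taussky–Shorr; activity is µmol Pi/min/mg protein.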

[2] = molecular target: Maltase-glucoamylase (Homo sapiens) (UniProt O43451); test: Inhibition of alpha-glucosidase at 100 uM
Summary of the method: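 Purified α-glucosidase (0.1 mg/mL) was assayed in 67 mM sodium phosphate (pH 6.8) with 1.0 mg/mL glutathione, 1 mL. The reaction was started with 3.0 mg/mL pNPG and followed at 405 nm every 30 s for 3 min.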

Glycogen phosphorylase [3] = test: Inhibition of glycogen phosphorylase at 100 uM
[4] = molecular target: T2, Tyrosine-protein phosphatase non-receptor type 1 (Homo sapiens) (UniProt P18031); test: Inhibition of PTP1B at 100 uM
T2 sequence (whole entry): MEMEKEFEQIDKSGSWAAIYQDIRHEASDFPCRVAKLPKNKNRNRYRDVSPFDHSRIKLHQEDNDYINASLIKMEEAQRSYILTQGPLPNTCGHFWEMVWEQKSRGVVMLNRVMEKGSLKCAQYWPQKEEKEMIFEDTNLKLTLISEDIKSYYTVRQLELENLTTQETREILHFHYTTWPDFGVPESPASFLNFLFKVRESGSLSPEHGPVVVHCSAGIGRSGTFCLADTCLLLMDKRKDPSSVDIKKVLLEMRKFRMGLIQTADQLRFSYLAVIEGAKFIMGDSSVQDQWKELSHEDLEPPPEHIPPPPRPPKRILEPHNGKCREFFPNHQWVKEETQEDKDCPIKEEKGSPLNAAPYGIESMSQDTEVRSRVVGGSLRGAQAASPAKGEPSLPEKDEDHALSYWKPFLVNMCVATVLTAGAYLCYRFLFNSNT
Summary of the method: (§1)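 The PTP-1B assay used 10 mM pNPP in 50 mM HEPES (pH 7.0) with 1 mM DTT and 2 mM EDTA, 1.0 mL, 37 °C for 30 min. It was stopped with 0.1 N NaOH and read at 410 nm. p-Nitrophenolate was calculated with ε 1.78 × 10⁴ M⁻¹ cm⁻¹. Sodium vanadate was the reference.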

Rattus norvegicus [5] = test: Antihyperglycemic activity in Sprague-Dawley rat assessed as inhibition of streptozotocin-induced increase in blood glucose level at 100 mg/kg, po after 24 hrs; assay type: functional; design: scale not given: the % may be the effect or the level left
Summary of the method: (§2)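 Overnight-fasted male Sprague–Dawley rats were made diabetic with streptozotocin 60 mg/kg ip in 100 mM citrate (pH 4.5). Rats with glucose >10 mM at 48 h and a baseline of 140–270 mg/dL were used, 5 per group. Test suspension or 1% gum acacia vehicle was given orally, then sucrose 2.5 g/kg orally 30 min later. Glucose was read at 30–1440 min; % activity is from AUC versus vehicle (Dunnett test).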

Rattus norvegicus [6] = test: Antihyperglycemic activity in Sprague-Dawley rat assessed as inhibition of streptozotocin-induced increase in blood glucose level at 100 mg/kg, po after 5 hrs; assay type: functional; design: scale not given: the % may be the effect or the level left; summary of the method: as §2
Rattus norvegicus [7] = test: Toxicity in Sprague-Dawley rat up to 250 mg/kg, po; assay type: organism-based; design: dose 250 mg/kg, route oral; conditions: in vivo
[8] = molecular target: T3, Tyrosine-protein phosphatase non-receptor type 1 (Homo sapiens, UniProt P18031); test: Inhibition of PTP1B; summary of the method: as §1
T3 sequence (P18031 whole entry): T2 sequence (whole entry)

[9] = Solubility in triple distilled water; assay type: physicochemical
Glycogen phosphorylase [10] = test: Inhibition of glycogen phosphorylase

Chain of Maltase-glucoamylase (Homo sapiens) (O43451 whole entry, looked up): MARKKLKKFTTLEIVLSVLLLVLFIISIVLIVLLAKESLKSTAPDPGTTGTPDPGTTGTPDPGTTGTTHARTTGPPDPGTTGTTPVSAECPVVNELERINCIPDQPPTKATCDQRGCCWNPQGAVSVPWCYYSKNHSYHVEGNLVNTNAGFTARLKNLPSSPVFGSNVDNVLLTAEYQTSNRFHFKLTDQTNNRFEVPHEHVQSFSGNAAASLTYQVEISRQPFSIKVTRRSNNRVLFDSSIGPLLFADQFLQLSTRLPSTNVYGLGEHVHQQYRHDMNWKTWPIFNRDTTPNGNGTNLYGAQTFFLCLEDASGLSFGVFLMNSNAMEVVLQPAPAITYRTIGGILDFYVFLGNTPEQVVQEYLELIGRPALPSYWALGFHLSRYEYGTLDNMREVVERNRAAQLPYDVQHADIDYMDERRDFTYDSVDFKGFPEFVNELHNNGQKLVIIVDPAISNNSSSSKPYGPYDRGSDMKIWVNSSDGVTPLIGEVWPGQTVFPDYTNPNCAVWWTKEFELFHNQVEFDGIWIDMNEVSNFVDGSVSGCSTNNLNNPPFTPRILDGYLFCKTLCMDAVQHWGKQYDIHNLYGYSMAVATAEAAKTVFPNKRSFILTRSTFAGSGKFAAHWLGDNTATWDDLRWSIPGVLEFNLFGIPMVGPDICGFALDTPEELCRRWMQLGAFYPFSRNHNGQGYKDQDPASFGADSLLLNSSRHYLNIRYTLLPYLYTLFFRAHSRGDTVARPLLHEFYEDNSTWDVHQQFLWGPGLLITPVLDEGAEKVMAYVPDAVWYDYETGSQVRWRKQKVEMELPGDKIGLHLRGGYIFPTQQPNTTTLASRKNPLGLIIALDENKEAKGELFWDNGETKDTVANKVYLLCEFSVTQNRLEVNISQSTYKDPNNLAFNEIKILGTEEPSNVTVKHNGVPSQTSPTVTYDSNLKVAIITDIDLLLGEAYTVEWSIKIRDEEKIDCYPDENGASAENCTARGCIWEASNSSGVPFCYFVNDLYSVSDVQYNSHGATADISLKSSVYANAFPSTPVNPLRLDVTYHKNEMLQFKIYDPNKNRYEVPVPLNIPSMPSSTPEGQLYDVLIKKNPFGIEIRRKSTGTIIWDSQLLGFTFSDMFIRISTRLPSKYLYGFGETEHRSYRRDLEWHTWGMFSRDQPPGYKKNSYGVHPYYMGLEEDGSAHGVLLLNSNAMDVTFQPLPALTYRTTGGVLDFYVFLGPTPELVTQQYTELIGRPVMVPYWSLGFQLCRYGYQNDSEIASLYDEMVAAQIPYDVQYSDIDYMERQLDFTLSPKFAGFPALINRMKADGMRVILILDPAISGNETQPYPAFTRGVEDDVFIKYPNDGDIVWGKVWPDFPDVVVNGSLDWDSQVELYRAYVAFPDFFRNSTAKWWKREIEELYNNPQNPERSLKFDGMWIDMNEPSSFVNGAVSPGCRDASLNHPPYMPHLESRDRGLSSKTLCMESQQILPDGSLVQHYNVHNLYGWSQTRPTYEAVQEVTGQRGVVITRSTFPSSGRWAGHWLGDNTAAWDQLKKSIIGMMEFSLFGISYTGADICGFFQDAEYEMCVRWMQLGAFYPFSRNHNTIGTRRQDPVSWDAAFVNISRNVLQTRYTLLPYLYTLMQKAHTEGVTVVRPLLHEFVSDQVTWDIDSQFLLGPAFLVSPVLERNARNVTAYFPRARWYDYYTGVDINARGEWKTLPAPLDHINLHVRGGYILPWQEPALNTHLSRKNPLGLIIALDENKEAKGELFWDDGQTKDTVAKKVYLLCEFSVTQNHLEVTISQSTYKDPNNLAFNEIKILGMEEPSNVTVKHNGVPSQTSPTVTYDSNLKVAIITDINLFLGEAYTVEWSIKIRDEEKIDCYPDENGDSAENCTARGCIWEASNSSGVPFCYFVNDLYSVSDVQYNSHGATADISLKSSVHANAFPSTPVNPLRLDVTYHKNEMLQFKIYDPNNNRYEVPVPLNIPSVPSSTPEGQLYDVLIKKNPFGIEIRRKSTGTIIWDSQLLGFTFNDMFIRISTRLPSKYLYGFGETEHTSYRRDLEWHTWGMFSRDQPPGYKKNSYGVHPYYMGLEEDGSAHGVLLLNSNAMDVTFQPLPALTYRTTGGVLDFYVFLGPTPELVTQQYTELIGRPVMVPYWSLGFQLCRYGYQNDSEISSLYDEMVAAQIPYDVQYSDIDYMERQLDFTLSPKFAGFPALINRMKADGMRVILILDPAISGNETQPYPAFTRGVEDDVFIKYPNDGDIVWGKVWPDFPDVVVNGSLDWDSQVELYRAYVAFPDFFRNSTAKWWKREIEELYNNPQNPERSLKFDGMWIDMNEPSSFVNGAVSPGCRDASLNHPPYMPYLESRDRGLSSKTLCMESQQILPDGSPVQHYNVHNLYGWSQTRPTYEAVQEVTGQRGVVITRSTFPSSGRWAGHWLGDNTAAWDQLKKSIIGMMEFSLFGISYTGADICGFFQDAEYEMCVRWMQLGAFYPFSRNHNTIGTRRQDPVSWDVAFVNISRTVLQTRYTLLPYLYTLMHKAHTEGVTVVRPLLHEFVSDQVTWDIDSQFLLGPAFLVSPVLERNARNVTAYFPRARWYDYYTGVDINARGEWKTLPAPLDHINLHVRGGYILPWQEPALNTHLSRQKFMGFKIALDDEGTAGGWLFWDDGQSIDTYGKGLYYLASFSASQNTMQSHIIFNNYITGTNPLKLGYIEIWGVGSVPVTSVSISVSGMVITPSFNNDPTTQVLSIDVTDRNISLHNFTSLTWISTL

| Structure (SMILES) | inhibition [1] | inhibition [2] | inhibition (Glycogen phosphorylase [3]) | inhibition [4] | IC50 [8] | solubility [9] | IC50 (Glycogen phosphorylase [10]) | Activity (Rattus norvegicus [5]) | Activity (Rattus norvegicus [6]) | Activity (Rattus norvegicus [7]) |
| --- | --- | --- | --- | --- | --- | --- | --- | --- | --- | --- |
| Cc1c(-c2ccccc2)c(C#N)c(N)c(C#N)c1N1CCC(C)CC1 | 10.9% | – | 2.3% | inactive | – | – | – | – | – | – |
| COc1ccc(-c2c(C#N)c(N)c(C#N)c(SC)c2-c2ccccc2)cc1 | 6.8% | 5.7% | 37.9% | 61.5% | 86 µM | – | – | 36.9% | 26.5% | Non-toxic |
| CSc1c(C#N)c(N)c(C#N)c(C)c1-c1ccc(C(F)(F)F)cc1 | 14.4% | 22.1% | 55% | 58.5% | – | – | – | – | – | – |
| CSc1c(C)c(-c2ccccc2)c(C#N)c(N)c1C#N | 0.96% | 6.7% | 45% | inactive | – | – | – | – | – | – |
| CN(C)C(=N)NC(=N)N [METFORMIN] | – | – | – | – | – | – | – | 21.9% | 20.9% | – |
| CSc1c(C#N)c(N)c(C#N)c(-c2ccccc2)c1-c1ccccc1 | 7.4% | 10.5% | inactive | 81.6% | 58 µM | 0.13 µg/mL (≈ 0.381 µM) | – | 28.1% | 24.1% | Non-toxic |
| CSc1c(C#N)c(N)c(C#N)c(Cc2ccccc2)c1-c1ccccc1 | 24.5% | – | 11.6% | – | – | – | – | – | – | – |
| Cc1c(-c2ccccc2)c(C#N)c(N)c(C#N)c1N1CCCCC1 | 38.2% | – | 4.7% | 31.1% | – | – | – | – | – | – |
| CSc1c(C)c(-c2ccc(Cl)cc2)c(C#N)c(N)c1C#N | 19.3% | 6.7% | 12.5% | 7.3% | – | – | – | – | – | – |
| COc1ccc(-c2c(C)c(N3CCCCC3)c(C#N)c(N)c2C#N)cc1 | 33.3% | – | 15.7% | inactive | – | – | – | – | – | – |
| COc1ccc(-c2c(C#N)c(N)c(C#N)c(SC)c2-c2ccc(F)cc2)cc1 | 5.5% | 13.4% | inactive | 48.8% | – | – | – | 25.2% | 22.1% | – |

Now from value to compound, other results behind:

| inhibition [1] | inhibition [2] | inhibition (Glycogen phosphorylase [3]) | inhibition [4] | IC50 [8] | solubility [9] | IC50 (Glycogen phosphorylase [10]) | Structure (SMILES) | Activity (Rattus norvegicus [5]) | Activity (Rattus norvegicus [6]) | Activity (Rattus norvegicus [7]) |
| --- | --- | --- | --- | --- | --- | --- | --- | --- | --- | --- |
| 41.8% | 17.3% | 5% | 3.6% | – | – | – | CSc1c(C#N)c(N)c(C#N)c(C)c1-c1ccc(F)cc1 | – | – | – |
| 0.08% | 10.5% | 50% | 25.6% | – | – | – | COc1ccc(-c2c(C)c(C#N)c(N)c(C#N)c2SC)c(OC)c1 | – | – | – |
| 5.5% | 14.4% | 6.9% | 76.9% | 72 µM | – | – | COc1ccc(-c2c(C#N)c(N)c(C#N)c(SC)c2-c2ccc(OC)cc2)cc1 | 17.6% | 17.5% | Non-toxic |
| 6.1% | 6.7% | 10% | 0% | – | – | – | COc1ccc(-c2c(C)c(C#N)c(N)c(C#N)c2SC)cc1OC | – | – | – |
| 12.3% | 17.3% | 37.5% | 0% | – | – | – | COc1ccc(-c2c(C)c(SC)c(C#N)c(N)c2C#N)cc1 | – | – | – |
| 0.3% | 25.9% | 13.8% | 30.7% | – | – | – | COc1ccc(-c2c(C#N)c(N)c(C#N)c(SC)c2-c2ccc(OC)c(OC)c2)cc1 | – | – | – |
| 8.2% | inactive | 20% | 40.2% | – | – | – | CSc1c(C#N)c(N)c(C#N)c(C)c1-c1ccccc1F | – | – | – |
| 1.9% | 11.5% | 74.3% | 28.2% | – | – | 79 µM | COc1ccc(-c2c(C#N)c(N)c(C#N)c(SC)c2-c2ccc(F)cc2)c(OC)c1 | – | – | – |
